# Screening results as filed in PubChem.
# Compounds with a hit are over-represented: about 5.8% of the library has one in this group of screens.
# T cruzi growth-1: T. cruzi proliferation inhibition; T. cruzi beta-gal in NIH3T3, GalScreen luminescence, 90 h; inhibition, % at 8.34 µM; 77,000 tested, 5.9% active;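 active = mean inhibition above about 93%, with at least 55% of replicates each passing it, limit read from the data, passing the limit was not always enough; inconclusive = only one of those two conditions holds; inactive = neither condition holds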
# Pf Dd2 inh: inhibitors of Plasmodium falciparum Dd2 growth | P. falciparum Dd2 growth, SYBR Green, 72 h; stronger effect = lower value | activity change, % at 10 µM | 94,000 tested, 2.3% active | AID 1159554; in the data active = activity change below about -80%; inconclusive = no clear call, values can overlap the other calls
# GASC1 inh: KDM4C (human) demethylase inhibition | 96,000 tested, 0.15% active | Q9H3R0 | GST-KDM4C 2-372, H3K9me3 peptide, LANCE TR-FRET | AID 720574 | inhibition, % at 12.5 µM;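 active = mean replicate inhibition above about 25%, with at least 55% of replicates also reaching it, limit read from the data, passing the limit was not always enough; inconclusive = only one of those two conditions met; inactive = neither condition met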
# Target sequence (Q9H3R0 2-372 limits assumed): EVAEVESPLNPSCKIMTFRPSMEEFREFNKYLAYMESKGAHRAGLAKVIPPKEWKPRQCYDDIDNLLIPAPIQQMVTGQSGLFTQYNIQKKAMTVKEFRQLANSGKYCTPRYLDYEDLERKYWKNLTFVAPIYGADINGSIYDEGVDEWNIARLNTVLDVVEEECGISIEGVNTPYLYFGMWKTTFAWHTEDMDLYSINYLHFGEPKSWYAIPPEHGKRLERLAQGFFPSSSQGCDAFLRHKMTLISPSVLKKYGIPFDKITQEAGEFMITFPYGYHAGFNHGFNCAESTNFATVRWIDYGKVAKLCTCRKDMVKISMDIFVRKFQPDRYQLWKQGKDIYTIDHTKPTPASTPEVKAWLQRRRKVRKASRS
#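 System: N-terminal GST-fused human GASC-1 (KDM4C) fragment, residues 2-372; amount: enzyme final amount 10 nM; incubation: reaction 30 min RT, detection step 1 h RT; medium: HEPES buffer, pH 7.5, plus ascorbate; technique: LANCE TR-FRET, Eu antibody, ULight-streptavidin, EDTA, ex 340 nm, em 618/671 nm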
# IDH1 R132H inh: inhibitors of human IDH1 R132H. O75874. IDH1 R132H reductase, diaphorase/resazurin fluorescence, 60 min. inhibition, % at 10 µM. 70,000 tested, 0.18% active. AID 624101; in the data active = inhibition above about 34%; inconclusive = no clear call, values can overlap the other calls; inactive = below about 11%;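 note: 0% = DMSO and 100% = no enzyme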
# Target sequence (O75874 whole entry R132H): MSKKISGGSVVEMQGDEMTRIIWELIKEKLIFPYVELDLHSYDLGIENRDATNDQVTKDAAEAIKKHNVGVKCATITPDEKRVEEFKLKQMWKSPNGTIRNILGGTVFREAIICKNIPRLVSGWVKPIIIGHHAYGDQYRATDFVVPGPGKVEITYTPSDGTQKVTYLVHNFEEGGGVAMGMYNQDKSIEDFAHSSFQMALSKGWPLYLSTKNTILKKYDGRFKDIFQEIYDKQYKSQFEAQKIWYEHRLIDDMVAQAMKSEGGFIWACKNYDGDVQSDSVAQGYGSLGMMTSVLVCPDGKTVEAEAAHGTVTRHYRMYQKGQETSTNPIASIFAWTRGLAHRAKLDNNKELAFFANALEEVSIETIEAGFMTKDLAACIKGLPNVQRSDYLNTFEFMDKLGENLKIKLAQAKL
# T cruzi growth-2: inhibitors of T. cruzi proliferation | shares compounds with T cruzi growth-1 | 5,600 tested, 72% active | T. cruzi beta-gal in NIH3T3, GalScreen luminescence, 90 h | inhibition, % at 8.35 µM;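 active = mean replicate inhibition above about 95% and at least 55% of replicates individually reaching it, limit read from the data; inconclusive = only one of the two criteria is met; inactive = neither criterion is met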
# T cruzi growth-3: Trypanosoma cruzi proliferation inhibition; inhibition, % at 2.09 µM; 5,600 tested, 21% active; shares compounds with T cruzi growth-1; T. cruzi beta-gal in NIH3T3, GalScreen luminescence, 90 h;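 active = mean inhibition above about 95%, with at least 55% of replicates also reaching it, limit read from the data; inconclusive = meets just one of the two conditions; inactive = meets neither condition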;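 note: plate controls were neutral control median for no effect and positive control median for full effect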
# NIH3T3 tox: kills mouse NIH/3T3 fibroblasts; shares compounds with T cruzi growth-1; NIH/3T3 viability, CellTiter-Glo ATP luminescence, 90 h; cytotoxicity (signal decrease), % at 8.35 µM; 5,600 tested, 14% active;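 active = mean signal decrease across replicates above about 35% based on untreated-well scatter, with enough replicates individually passing, limit read from the data; inconclusive = no rule stated though some were filed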;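 note: 0% = median of neutral control wells and 100% = median of positive control wells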
# 3T3 cytotox 2: NIH/3T3 (mouse) viability loss; shares compounds with T cruzi growth-1; AID 651744; 5,600 tested, 56% active; NIH/3T3 viability, CellTiter-Glo ATP luminescence, 90 h; inhibition, % at 24.9 µM;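 active = mean loss of cell viability signal at or above a set limit, and enough replicates individually reaching it; inconclusive = meets only the mean limit or only the replicate share; inactive = meets neither condition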;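 note: 0% = median of neutral control wells and 100% = median of positive control wells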
# * = called active by the depositor; ? = inconclusive; nt = no result shown.
SMILES,T cruzi growth-1,Pf Dd2 inh,GASC1 inh,IDH1 R132H inh,T cruzi growth-2,T cruzi growth-3,NIH3T3 tox,3T3 cytotox 2
O=S(=O)(Cc1ccccc1)N1CCCCN2[C@H](CO)[C@@H](c3ccc(-c4ccccc4)cc3)[C@@H]2C1,114.1*,-24.0,-1.1,nt,102.1*,103.2*,?,101.1*
C[C@@H]1CN([C@H](C)CO)C(=O)c2cc(/C=C/c3ccccc3)cnc2O[C@@H]1CN(C)Cc1ccccc1F,115.6*,-23.6,-2.2,2.6,91.9,58.5,-0.6,34.7*
C[C@@H]1CN([C@H](C)CO)S(=O)(=O)c2ccc(C3=CCCCC3)cc2O[C@@H]1CN(C)Cc1ccccc1,125.0*,-61.7,-0.7,1.9,96.8*,102.1*,25.7,104.9*
CC(C)(C)[S@](=O)N1Cc2cc(C(=O)NCc3ccncc3)nc(-c3cccc(-c4cccc(C#N)c4)c3)c2[C@@H]1CCO,71.8,-66.2,-1.0,-0.1,nt,nt,nt,nt
Cc1ccc(S(=O)(=O)Nc2cccc3c2O[C@@H](CN(C)Cc2ccc(C(F)(F)F)cc2)[C@@H](C)CN([C@@H](C)CO)C3=O)cc1,60.6,-23.4,-1.8,-0.3,nt,nt,nt,nt
COCC#Cc1ccc2c(c1)O[C@H](CN(C)Cc1cncnc1)[C@@H](C)CN([C@@H](C)CO)S2(=O)=O,-3.6,-7.4,-2.9,-1.8,nt,nt,nt,nt
COc1ccccc1-c1ccc2c(c1)[C@H]1[C@H](CCN1C(=O)C1CCOCC1)[C@@H](CO)N2,99.8*,-22.7,0.0,nt,106.3*,88.2,-4.9,-29.5
COCCN(C[C@H]1[C@@H](c2ccccc2)[C@H](CO)N1C(C)=O)C(=O)c1ccncc1,?,1.4,1.6,nt,61.1,-16.5,-11.2,-4.4
CO[C@@H]1CN(C)C(=O)c2ccc(NC(=O)NC3CCCCC3)cc2OC[C@@H](C)N(CCc2ccccc2)C[C@H]1C,117.8*,-79.5,-0.5,0.2,110.1*,50.6,21.6,10.3
C[C@@H]1CCCCO[C@H](CN(C)C(=O)Nc2ccc(C(F)(F)F)cc2)[C@H](C)CN([C@@H](C)CO)C(=O)c2cc(NC(=O)Nc3ccc4c(c3)OCO4)ccc2O1,117.3*,-66.6,-2.8,-1.6,107.3*,108.6*,-7.0,5.7
C[C@@H]1CN([C@@H](C)CO)C(=O)c2cc(NC(=O)Nc3ccc4c(c3)OCO4)ccc2O[C@@H](C)CCCCO[C@@H]1CN(C)C,25.6,nt,2.0,nt,nt,nt,nt,nt
COCc1cn(CC[C@@H]2CC[C@@H](NC(=O)c3ccccc3)[C@H](CO)O2)nn1,-19.2,7.5,0.0,0.4,nt,nt,nt,nt
C[C@H]1CN([C@@H](C)CO)S(=O)(=O)c2ccc(/C=C/c3ccccc3)cc2O[C@@H]1CN(C)C(=O)NC1CCCC1,99.1*,-26.9,-2.4,nt,?,56.2,-1.5,96.0*
CCCNC(=O)N1[C@@H](CO)[C@@H]2c3ccccc3N(C(=O)Nc3ccc(F)cc3)C[C@@H]21,36.8,-14.2,1.2,nt,nt,nt,nt,nt
COc1cccc(NC(=O)N(C)C[C@H]2Oc3cc(C#Cc4ccncc4)ccc3S(=O)(=O)N([C@H](C)CO)C[C@@H]2C)c1,18.8,-54.3,-0.4,0.2,nt,nt,nt,nt
OC[C@@H]1[C@H](c2ccc(C#Cc3ccccc3F)cc2)[C@H]2CN(Cc3cncnc3)CCCCN12,117.9*,-76.4,-0.3,nt,102.9*,96.1*,43.6*,105.5*
O=C(c1ccc(F)cc1)N1CCCCN2[C@H](CO)[C@H](c3ccc(C#CC4(O)CCCC4)cc3)[C@H]2C1,105.9*,-18.2,0.4,nt,72.2,15.5,-2.0,0.7
CCCNC(=O)N(C)C[C@H]1Oc2ncc(C#CC3CCCCC3)cc2C(=O)N([C@@H](C)CO)C[C@H]1C,24.9,-28.6,-0.2,nt,nt,nt,nt,nt
C[C@H](CO)N1C[C@H](C)[C@@H](CN(C)Cc2ccc(Cl)c(Cl)c2)Oc2ccc(NS(=O)(=O)c3ccc(Cl)cc3)cc2CC1=O,78.4,-26.0,0.2,3.5,nt,nt,nt,nt
COc1ccc(S(=O)(=O)Nc2ccc3c(c2)CC(=O)N([C@H](C)CO)C[C@H](C)[C@@H](CN(C)Cc2ccccc2)O3)cc1,99.5*,-34.5,0.0,-5.6,103.6*,45.2,-9.5,-16.9
C[C@H]1CN([C@@H](C)CO)S(=O)(=O)c2ccc(-c3ccc(C#N)cc3)cc2O[C@H]1CN(C)C(=O)Nc1cc(F)ccc1F,122.1*,-73.9,0.4,6.2,102.2*,67.0,30.1,83.5*
COC(=O)N(C)C[C@@H]1OCc2cn(nn2)CCCC(=O)N([C@H](C)CO)C[C@H]1C,-249.8,-16.9,nt,1.0,nt,nt,nt,nt
CCCC#Cc1ccc([C@H]2[C@H](C#N)N(C(=O)C3CC3)[C@H]2CO)cc1,105.7*,-23.8,-0.9,nt,107.0*,89.1,-3.6,32.0*
N#C[C@H]1[C@H](c2ccc(C3=CCCCC3)cc2)[C@@H](CO)N1C(=O)c1cccc(F)c1,98.1*,-5.2,-1.3,nt,100.2*,40.4,10.0,44.8*
COc1ccc2c3c(n(C)c2c1)[C@@H](CO)NCC31CCN(Cc2ccccc2F)CC1,nt,-78.0,-1.0,nt,nt,nt,nt,nt
SMILES,T cruzi growth-1,Pf Dd2 inh,GASC1 inh,IDH1 R132H inh,T cruzi growth-2,T cruzi growth-3,NIH3T3 tox,3T3 cytotox 2
COCC(=O)Nc1ccc2c(c1)[C@@H]1C[C@@H](CC(=O)NCCc3ccccc3)O[C@H](CO)[C@@H]1O2,19.8,8.3,-1.2,-0.3,nt,nt,nt,nt
C[C@@H]1CCCCO[C@@H](CN(C)Cc2ccccc2)[C@H](C)CN([C@@H](C)CO)C(=O)c2cc(NC(=O)NC3CCCCC3)ccc2O1,-111.8,-46.1,-1.9,nt,nt,nt,nt,nt
CSc1ccccc1NC(=O)CN(c1cccc2ccccc12)S(C)(=O)=O,nt,nt,nt,0.3,nt,nt,nt,nt
C/C=C/c1ccc2c(c1)O[C@H](CN(C)Cc1ccc(F)cc1)[C@@H](C)CN([C@H](C)CO)S2(=O)=O,103.6*,-58.2,-0.9,0.4,?,93.0,?,106.0*
CC(C)NC(=O)Nc1cccc2c1O[C@@H](CN(C)CC1CCCCC1)[C@@H](C)CN([C@H](C)CO)C2=O,-19.4,-0.2,-0.7,nt,nt,nt,nt,nt
COc1cccc(NC(=O)N(C)C[C@@H]2Oc3cc(C#Cc4ccncc4)ccc3S(=O)(=O)N([C@H](C)CO)C[C@@H]2C)c1,68.3,?,-2.2,-10.4,nt,nt,nt,nt
